# In ChEMBL document CHEMBL4808167, “Design, Synthesis, and Evaluation of Small Molecule Gαq/11 Protein Inhibitors for the Treatment of Uveal Melanoma” (J Med Chem, 2021):
# Activity calls are given as the source filed them. The calls are words filed in the database; no cut-off is given here.
# Columns and labels:
# [1] = target: T1, GNAQ/GNA11 (Homo sapiens) (UniProt P50148+P29992); experiment: Inhibition of Galphaq/11 (unknown origin) expressed in CHO cells coexpressing M1 receptor assessed as reduction in carbachol-induced IP1 accumulation at 10 uM preincubated for 1 hr followed by carbachol stimulation and measured after 1 hr by HTRF assay relative to control; format: cell-based; settings: time 2.0 hrs
# CHO = experiment: Induction of morphological changes in chinese hamster CHO cells overexpressing M1 receptor upto 20 uM by light microscopic analysis; format: cell-based, Cricetulus griseus
# Method in brief: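 CHO-M₁ cells were treated with compound at 10 or 20 μM for 2 h, and changes in cell morphology were examined by microscopy.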
# 921 [2] = experiment: Antiproliferative activity against human 92.1 cells assessed as inhibition of cell growth at 5 to 15 uM by CCK8 assay; format: functional, cell-based; settings: dose 5-15 µM, time 24-96 hrs, TDE = time-dependent effect
# MP41 [3] = experiment: Antiproliferative activity against human MP41 cells assessed as inhibition of cell growth at 15 to 30 uM by CCK8 assay; format: functional, cell-based; settings: dose 15-30 µM, time 24-96 hrs, TDE = time-dependent effect
# 921 [4] = experiment: Antiproliferative activity against GNAQ knock down human 92.1 cells assessed as inhibition of cell growth at 10 to 15 uM after 72 hrs by CKK8 assay; format: functional; settings: dose 10-15 µM
# [5] = target: T1, GNAQ/GNA11 (Homo sapiens); experiment: Inhibition of Galphaq/11 (unknown origin) expressed in HEK293 cells cotransfected with AT1R assessed as inhibition of Ang-II induced calcium release at 100 uM preincubated for 30 mins followed by Ang-II addition by Fluo-4AM dye based fluorescence assay; format: cell-based
# Method in brief: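 HEK293 cells transfected with AT₁R, washed in HBSS with 0.1% BSA and loaded with Fluo-4 AM for 1 h at 37 °C. Washed, then pretreated with compound at 100 μM for 30 min. AngII at varying concentrations added 20 s into the fluorescence recording. Mean ± SD, n = 3.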
# [6] = Induction of apoptosis in human 921 cells assessed as viable cells at 5 uM after 48 hrs by Annexin-V-FITC/propidium iodide staining based flow cytometry (reference value: 93.8%); format: functional; settings: read-out: Activity
# [7] = Induction of apoptosis in human MP41 cells assessed as late apoptotic cells at 15 uM after 48 hrs by Annexin-V-FITC/propidium iodide staining based flow cytometry (reference value: 3.28%); format: functional
# 921 [8] = experiment: Inhibition of colony formation in human 921 cells at 1 to 5 uM after 9 days by crystal violet staining based light microscopic analysis; format: functional, cell-based; settings: dose 1-5 µM, time 9.0 day
# Method in brief: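 Cells seeded 4 × 10³/well, incubated overnight at 37 °C, 5% CO₂, then exposed to compound for 9 days until colonies visible, medium and inhibitor replaced every 3 days. Fixed in 4% paraformaldehyde 15 min, crystal violet-stained 30 min, colonies counted. Repeated twice.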
# MP41 [9] = experiment: Inhibition of cell migration in human MP41 cells at 30 uM incubated for 48 hrs by Transwell migration assay; format: functional, cell-based
# Method in brief: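 Transwell migration: 92.1 and MP41 cells (RPMI-1640, 10% FBS) seeded 1 × 10⁴/well in upper chamber in serum-free medium, 20% FBS medium below; overnight at 37 °C, then compound for 48 h. Non-migrated cells swabbed off; lower cells crystal violet-stained 30 min, counted by light microscopy. Mean SD of three independent experiments.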
# 921 [10] = experiment: Inhibition of cell invasion in human 921 cells at 5 to 15 uM incubated for 48 hrs by transwell assay; format: functional, cell-based; settings: dose 5-15 µM
# Method in brief: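 92.1 or MP41 cells (1 × 10⁴/well) seeded in serum-free medium in the upper transwell chamber, with 20% FBS medium below. Left overnight, then treated 48 h. Non-migrated cells swabbed off; cells on the lower side stained with crystal violet 30 min and counted by light microscopy (×40 for migration, ×100 for invasion). Mean ± SD, n = 3.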
# [11] = Toxicity in nude BALB/c mouse xenografted with human MP41 cells assessed as morphological changes in liver tissue at 10 to 30 mg/kg, ip administered once daily for 21 days and measured every 3 days by HE staining based assay; format: organism-based; settings: in vivo, 504 h, dose 10-30 mg/kg, time 21 day
# Method in brief: (§1)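 Nude BALB/c mice bearing serially passaged MP41 tumour slices (tertiary recipients, n = 8/group, randomized) dosed ip daily for 21 days at 10 or 30 mg/kg/d or vehicle. Body weight monitored every 3 days. Tissues collected at sacrifice, fixed in 4% paraformaldehyde 24 h, paraffin-embedded, H&E stained, viewed at ×100.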
# [12] = Toxicity in nude BALB/c mouse xenografted with human MP41 cells assessed as morphological changes in spleen tissue at 10 to 30 mg/kg, ip administered once daily for 21 days and measured every 3 days by HE staining based assay; format: organism-based; settings: in vivo, 504 h, dose 10-30 mg/kg, time 21 day; method in brief: as §1
# [13] = target: T1, GNAQ/GNA11 (Homo sapiens); experiment: Inhibition of Galphaq/11 in human MP41 cells assessed as induction of YAP phosphorylation at 15 to 30 uM after 48 hrs by Western blot analysis; format: cell-based; settings: dose 15-30 µM
# Method in brief: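 92.1 and MP41 cells plated overnight, then exposed to compound 48 h. Lysed in ice-cold buffer and protein quantified by BCA. Resolved on 8−12% SDS−PAGE and transferred to PVDF. Probed for p-YAP Ser127, total YAP, p-ERK1/2 Thr202/Tyr204 and total ERK1/2, with GAPDH as loading control. ECL detection, triplicate.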
# [14] = target: T1, GNAQ/GNA11 (Homo sapiens); experiment: Inhibition of Galphaq/11 in human MP41 cells xenografted mouse tumor tissue assessed as inhibition of ERK phosphorylation at 10 to 30 mg/kg, ip administered for 21 consecutive days by Western blot analysis; format: organism-based; settings: dose 10-30 mg/kg, time 21.0 day
# Method in brief: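 MP41 xenograft tumours from mice given 10 or 30 mg/kg/day ip for 21 consecutive days were analysed by Western blot. Probed for p-YAP, YAP, p-ERK and ERK, with GAPDH as loading control. Representative of triplicate experiments.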
# [15] = Cmax in ICR mouse at 10 mg/kg, iv measured upto 24 hrs by LC-MS/MS analysis; format: ADME, organism-based; parameters: route intravenous, dose 10 mg/kg, time <=24; settings: in vivo
# Method in brief: (§2)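 Single dose in male ICR mice, 10 mg/kg iv or 30 mg/kg po, dissolved in 5% DMSO/95% saline. Blood drawn by catheter at 0, 5, 15, 30 min and 1, 2, 4, 6, 8, 24 h. Plasma spun 6800g 6 min at 2−8 °C, stored −80 °C, quantified by LC−MS/MS. Noncompartmental parameters, mean ± SD, n = 6.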
# [16] = AUC(0 to t) in ICR mouse at 10 mg/kg, iv measured upto 24 hrs by LC-MS/MS analysis; format: ADME, organism-based; parameters: route intravenous, dose 10 mg/kg, time <=24; settings: in vivo; method in brief: as §2
# [17] = Volume of distribution at steady state in ICR mouse at 10 mg/kg, iv measured upto 24 hrs by LC-MS/MS analysis; format: ADME, organism-based; settings: in vivo, read-out: Vdss
# Method in brief: (§3)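 Single-dose PK in male ICR mice (n = 6): 10 mg/kg iv or 30 mg/kg po, vehicle 5% DMSO/95% saline. Blood (30 μL) by catheter at 0, 5, 15, 30 min and 1, 2, 4, 6, 8, 24 h; plasma by centrifugation, stored −80 °C, measured by LC–MS/MS. Parameters from noncompartmental analysis, mean SD.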
# [18] = Clearance in ICR mouse at 10 mg/kg, iv measured upto 24 hrs by LC-MS/MS analysis; format: ADME, organism-based; settings: in vivo; method in brief: as §2
# [19] = Oral bioavailability in ICR mouse at 30 mg/kg measured upto 24 hrs by LC-MS/MS analysis; format: ADME, organism-based; settings: in vivo; method in brief: as §3
compound,measurement,setting,value
CC[C@@H](C)[C@H](N)C(=O)N1CCn2cc(-c3ccccc3)nc2[C@@H]1CC1CCCCC1,inhibition,[1],36.5%
same,Activity,CHO,Non-Toxic
same,Activity,921 [2],Tde
same,Activity,MP41 [3],Tde
same,Activity,921 [4],inactive
same,Activity,[5],Active
same,viability at 5 µM,[6],90.1%
same,Activity,[7],4.42%
same,inhibition,921 [8],Active
same,inhibition,MP41 [9],Active
same,inhibition,921 [10],Active
same,Activity,[11],Non-Toxic
same,Activity,[12],Non-Toxic
same,inhibition,[13],Active
same,inhibition,[14],Active
same,Cmax,[15],2610 ng/mL
same,AUC(0-t) at 24 h,[16],2140 ng·h/mL
same,Vd,[17],4.53 L/kg
same,clearance,[18],77.9 mL/min/kg
same,bioavailability,[19],92.6%
